Test results: ChEMBL document CHEMBL4024748, “Development of Potent Type I Protein Arginine Methyltransferase (PRMT) Inhibitors of Leukemia Cell Proliferation” (J Med Chem, 2017)
Calls of active or inactive are those of the source. The calls are words filed in the database; no cut-off is given here.

What was measured:
[1] = target: T1, Protein arginine N-methyltransferase 1 (Rattus norvegicus, UniProt Q63009); assay: Inhibition of rat His-tagged PRMT1 (11 to 353 residues) expressed in Escherichia coli BL21(DE3) incubated for 15 mins followed by substrate addition measured after 60 mins by AlphaLisa method
In short: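 AlphaLISA IC50 run. Compound dispensed to 1% DMSO final, enzyme in 1x assay buffer preincubated 15 min at room temperature. Substrate added and reacted 60 min at RT, then AlphaLISA bead mix added for 60 min at RT in subdued light. IC50 taken from the dose-response fit.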

[2] = target: Histone-lysine N-methyltransferase PRDM9 (Homo sapiens) (UniProt Q9NQV7); assay: Inhibition of PRDM9 (unknown origin) at 50 uM incubated for 15 mins followed by substrate addition measured after 60 mins by AlphaLisa method
In short: (§1)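 AlphaLISA. Enzyme and substrate in 1x assay buffer, compound at 1% DMSO final. Enzyme preincubated with compound 15 min at room temperature, then substrate added. Reaction 60 min at room temperature, then bead mix added and incubated 60 min under subdued light before signal read.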

[3] = target: DNA (cytosine-5)-methyltransferase 1 (Homo sapiens) (UniProt P26358); assay: Inhibition of DNMT1 (unknown origin) at 50 uM incubated for 15 mins followed by substrate addition measured after 60 mins by radioisotope assay
[4] = target: Histone-lysine N-methyltransferase SUV39H1 (Homo sapiens) (UniProt O43463); assay: Inhibition of SUV39H1 (unknown origin) at 100 uM incubated for 15 mins followed by substrate addition measured after 60 mins by AlphaLisa method
In short: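 SUV39H1 AlphaLISA at 50 and 100 µM compound, 1% DMSO final. Enzyme preincubated 15 min at room temperature, substrate reaction 60 min at RT. Bead mix then added for 60 min at RT in subdued light before signal collection.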

REH = assay: Cytotoxicity against human REH cells assessed as decrease in cell viability after 96 hrs by Cell-Titer Glo assay; type: functional, cell-based
In short: (§2)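 Cells kept at 37°C, 5% CO2, exposed to compound or DMSO control for 96 h. Viability read by CellTiter-Glo luminescence after 2 min shaking to lyse and 10 min at room temperature. Triplicate wells, normalised to control cells. For long-term growth, log-phase seeding densities; cells counted and replated to the starting density with fresh compound on days 4 and 8.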

[5] = target: Protein arginine N-methyltransferase 1 (Homo sapiens) (UniProt Q99873); assay: Inhibition of PRMT1 in human MV411 cells assessed as increase in SDMA levels after 48 hrs by Western blot analysis; type: cell-based
In short: (§3)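 MV4-11 cells treated with compound for 48 h. ADMA, SDMA and H4R3me2a read by western blot. Blots blocked in 5% nonfat milk in PBST, primary antibodies overnight at 4°C, HRP anti-rabbit secondary at 1:10000 for 1 h.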

[6] = target: Histone-arginine methyltransferase CARM1 (Homo sapiens, UniProt Q86X55); assay: Inhibition of PRMT4 (unknown origin) incubated for 15 mins followed by substrate addition measured after 60 mins by AlphaLisa method
In short: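 Enzyme preincubated with compound for 15 min at room temperature in 1x assay buffer (final DMSO 1%), then substrate added. The reaction ran for 60 min at room temperature. AlphaLISA bead mix was then added and incubated for 60 min at room temperature in subdued light. The luminescent signal was read and IC50 derived by curve fitting.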

[7] = target: Protein arginine N-methyltransferase 1 (Rattus norvegicus) (UniProt Q63009); assay: Non-competitive inhibition of rat His-tagged PRMT1 (11 to 353 residues) expressed in Escherichia coli BL21(DE3) in presence of varying concentrations of biotinylated H4 peptide (1 to 21 residues) substrate and fixed [3H]SAM concentration
In short: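 Kinetic mode-of-action study using the radiolabel method with His6-rPRMT1(11–353). IC50 measured at varied peptide substrate or varied SAM concentrations, with the other component fixed. 15 min enzyme–compound preincubation, then 60 min reaction at RT with [3H]-SAM, Flashplate capture and Microbeta counting.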

[8] = target: Protein arginine N-methyltransferase 1 (Homo sapiens) (UniProt Q99873); assay: Inhibition of PRMT1 in human MV411 cells assessed as reduction in ADMA levels after 48 hrs by Western blot analysis; type: cell-based; in short: as §3
[9] = target: Histone-lysine N-methyltransferase 2A (Homo sapiens) (UniProt Q03164); assay: Inhibition of MLL1 (unknown origin) at 100 uM incubated for 15 mins followed by substrate addition measured after 60 mins by AlphaLisa method; in short: as §1
[10] = target: Histone-lysine N-methyltransferase 2A (Homo sapiens) (UniProt Q03164); assay: Inhibition of MLL1 (unknown origin) at 50 uM incubated for 15 mins followed by substrate addition measured after 60 mins by AlphaLisa method; in short: as §1
MV4-11 [11] = assay: Antiproliferative activity against human MV4-11 cells assessed as decrease in cell viability at 0.1 to 1000 uM by Cell-Titer Glo assay; type: functional, cell-based; details: TDE = time-dependent effect; in short: as §2
[12] = target: DNA (cytosine-5)-methyltransferase 1 (Homo sapiens) (UniProt P26358); assay: Inhibition of DNMT1 (unknown origin) at 100 uM incubated for 15 mins followed by substrate addition measured after 60 mins by radioisotope assay
THP-1 = assay: Cytotoxicity against human THP1 cells assessed as decrease in cell viability after 96 hrs by Cell-Titer Glo assay; type: functional, cell-based; in short: as §2
[13] = Cytotoxicity against human RCTEC cells assessed as decrease in cell viability at 6.25 to 25 uM after 96 hrs by Cell-Titer Glo assay; type: cell-based
In short: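 Normal HUV-EC-C, MRC-5 and RCTEC cells at 37°C, 5% CO2, given compound or DMSO control for 96 h. Viability by CellTiter-Glo luminescence after 2 min shaking and 10 min at room temperature. Triplicate wells, normalised to control cells.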

[14] = target: T1, Protein arginine N-methyltransferase 1; assay: Inhibition of rat His-tagged PRMT1 (11 to 353 residues) expressed in Escherichia coli BL21(DE3) using biotinylated H4 peptide (1 to 21 residues) as substrate preincubated for 15 mins followed by substrate addition measured after 60 mins in presence of [3H]SAM by microbeta counting method
In short: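 Radiometric assay in modified Tris buffer. His6-rPRMT1(11–353) preincubated with compound 15 min at RT, then substrate and [3H]-SAM added. Reaction 60 min at RT, stopped with cold stop solution, transferred to Flashplate for 60 min, washed with water/0.1% Tween-20, counted on Microbeta. IC50 from curve fit.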

[15] = target: Histone-lysine N-methyltransferase, H3 lysine-79 specific (Homo sapiens) (UniProt Q8TEK3); assay: Inhibition of DOT1L (unknown origin) at 100 uM incubated for 15 mins followed by substrate addition measured after 60 mins by Alpha screen assay
In short: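 DOT1L by AlphaScreen. Enzyme and substrate in 1x assay buffer, compound at 1% DMSO final. Enzyme preincubated with compound 15 min at room temperature, substrate added, reaction 60 min at room temperature. Acceptor/donor bead mix added and incubated 60 min at room temperature under subdued light.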

MV4-11 [16] = assay: Downregulation of HOXA9 mRNA levels in human MV4-11 cells by qRT-PCR analysis; type: functional, cell-based
In short: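 MV4-11 cells treated with compound. mRNA measured by SYBR Green qRT-PCR with B2M as internal control. Fold change from ΔΔCt. Samples run in triplicate, mean ± SD.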

[17] = target: Histone-lysine N-methyltransferase EZH2 (Homo sapiens) (UniProt Q15910); assay: Inhibition of EZH2 (unknown origin) at 100 uM incubated for 15 mins followed by substrate addition measured after 60 mins by radioisotope assay

Histone-lysine N-methyltransferase 2A (Homo sapiens), sequence (Q03164 1-2718 limits assumed): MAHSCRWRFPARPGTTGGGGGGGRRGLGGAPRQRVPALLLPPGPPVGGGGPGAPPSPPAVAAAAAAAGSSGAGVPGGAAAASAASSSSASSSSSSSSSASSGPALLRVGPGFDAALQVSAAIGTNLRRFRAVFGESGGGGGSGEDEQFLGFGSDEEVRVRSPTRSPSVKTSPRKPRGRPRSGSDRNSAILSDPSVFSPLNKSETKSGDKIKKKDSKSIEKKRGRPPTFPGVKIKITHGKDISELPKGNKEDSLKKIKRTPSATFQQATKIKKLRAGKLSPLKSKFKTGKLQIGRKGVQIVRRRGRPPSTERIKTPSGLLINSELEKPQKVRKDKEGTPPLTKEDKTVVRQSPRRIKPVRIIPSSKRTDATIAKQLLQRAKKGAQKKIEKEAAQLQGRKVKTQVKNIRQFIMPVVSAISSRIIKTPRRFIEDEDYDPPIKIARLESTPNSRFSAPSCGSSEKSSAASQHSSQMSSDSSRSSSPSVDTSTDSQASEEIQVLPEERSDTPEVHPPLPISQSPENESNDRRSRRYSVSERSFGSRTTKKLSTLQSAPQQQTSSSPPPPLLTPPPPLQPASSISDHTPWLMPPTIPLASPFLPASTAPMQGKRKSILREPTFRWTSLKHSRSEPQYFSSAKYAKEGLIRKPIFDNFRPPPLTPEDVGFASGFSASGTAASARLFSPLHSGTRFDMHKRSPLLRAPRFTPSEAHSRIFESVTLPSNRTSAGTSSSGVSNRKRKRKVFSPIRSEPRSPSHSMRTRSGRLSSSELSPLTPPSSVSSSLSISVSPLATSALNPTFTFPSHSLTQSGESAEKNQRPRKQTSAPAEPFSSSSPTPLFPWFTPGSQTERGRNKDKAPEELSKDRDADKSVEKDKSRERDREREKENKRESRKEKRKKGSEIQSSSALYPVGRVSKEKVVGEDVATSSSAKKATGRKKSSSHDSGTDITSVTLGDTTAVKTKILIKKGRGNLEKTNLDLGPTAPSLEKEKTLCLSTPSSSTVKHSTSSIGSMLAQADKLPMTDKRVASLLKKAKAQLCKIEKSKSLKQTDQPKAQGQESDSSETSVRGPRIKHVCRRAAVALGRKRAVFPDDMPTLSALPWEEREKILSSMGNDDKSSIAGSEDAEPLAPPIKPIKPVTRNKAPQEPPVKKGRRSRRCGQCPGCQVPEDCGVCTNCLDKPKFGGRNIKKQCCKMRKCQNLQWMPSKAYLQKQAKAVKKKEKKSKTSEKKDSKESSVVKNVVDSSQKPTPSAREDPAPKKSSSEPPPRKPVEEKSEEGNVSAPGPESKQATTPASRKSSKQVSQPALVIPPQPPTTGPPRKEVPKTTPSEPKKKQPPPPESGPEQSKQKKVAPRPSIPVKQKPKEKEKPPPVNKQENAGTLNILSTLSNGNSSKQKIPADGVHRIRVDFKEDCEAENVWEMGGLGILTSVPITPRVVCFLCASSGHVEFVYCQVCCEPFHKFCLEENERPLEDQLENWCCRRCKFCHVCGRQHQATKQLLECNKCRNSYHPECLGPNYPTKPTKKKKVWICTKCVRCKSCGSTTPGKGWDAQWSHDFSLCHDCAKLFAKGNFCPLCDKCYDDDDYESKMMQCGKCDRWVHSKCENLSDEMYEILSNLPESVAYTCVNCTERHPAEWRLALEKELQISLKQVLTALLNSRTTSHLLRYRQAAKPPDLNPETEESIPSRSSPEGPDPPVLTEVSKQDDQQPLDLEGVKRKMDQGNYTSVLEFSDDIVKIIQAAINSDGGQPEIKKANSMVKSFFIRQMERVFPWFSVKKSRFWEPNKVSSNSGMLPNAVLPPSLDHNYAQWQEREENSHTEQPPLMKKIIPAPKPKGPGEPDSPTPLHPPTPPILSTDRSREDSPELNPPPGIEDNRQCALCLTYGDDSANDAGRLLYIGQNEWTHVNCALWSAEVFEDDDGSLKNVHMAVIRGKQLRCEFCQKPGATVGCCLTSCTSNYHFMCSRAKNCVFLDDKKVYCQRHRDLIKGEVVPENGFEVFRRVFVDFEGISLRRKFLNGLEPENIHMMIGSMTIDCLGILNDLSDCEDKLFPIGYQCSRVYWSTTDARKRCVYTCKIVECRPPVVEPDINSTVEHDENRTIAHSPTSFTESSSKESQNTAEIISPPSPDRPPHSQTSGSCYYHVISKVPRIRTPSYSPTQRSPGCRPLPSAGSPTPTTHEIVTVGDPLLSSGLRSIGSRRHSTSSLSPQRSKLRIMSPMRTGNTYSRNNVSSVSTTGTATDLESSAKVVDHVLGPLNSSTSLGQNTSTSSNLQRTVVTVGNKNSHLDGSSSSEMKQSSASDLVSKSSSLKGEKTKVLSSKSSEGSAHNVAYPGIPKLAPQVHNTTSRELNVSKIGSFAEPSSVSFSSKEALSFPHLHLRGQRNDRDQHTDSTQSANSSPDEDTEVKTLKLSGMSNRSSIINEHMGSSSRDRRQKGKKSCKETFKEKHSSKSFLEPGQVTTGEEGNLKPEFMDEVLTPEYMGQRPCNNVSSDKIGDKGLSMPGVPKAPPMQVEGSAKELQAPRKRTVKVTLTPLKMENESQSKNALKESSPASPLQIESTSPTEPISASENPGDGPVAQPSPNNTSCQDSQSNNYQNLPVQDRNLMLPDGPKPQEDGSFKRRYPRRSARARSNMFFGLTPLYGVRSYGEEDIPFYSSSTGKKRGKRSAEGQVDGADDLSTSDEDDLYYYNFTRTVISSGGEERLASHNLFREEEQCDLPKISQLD
Histone-lysine N-methyltransferase 2A (Homo sapiens), sequence (Q03164 2719-3969 limits assumed): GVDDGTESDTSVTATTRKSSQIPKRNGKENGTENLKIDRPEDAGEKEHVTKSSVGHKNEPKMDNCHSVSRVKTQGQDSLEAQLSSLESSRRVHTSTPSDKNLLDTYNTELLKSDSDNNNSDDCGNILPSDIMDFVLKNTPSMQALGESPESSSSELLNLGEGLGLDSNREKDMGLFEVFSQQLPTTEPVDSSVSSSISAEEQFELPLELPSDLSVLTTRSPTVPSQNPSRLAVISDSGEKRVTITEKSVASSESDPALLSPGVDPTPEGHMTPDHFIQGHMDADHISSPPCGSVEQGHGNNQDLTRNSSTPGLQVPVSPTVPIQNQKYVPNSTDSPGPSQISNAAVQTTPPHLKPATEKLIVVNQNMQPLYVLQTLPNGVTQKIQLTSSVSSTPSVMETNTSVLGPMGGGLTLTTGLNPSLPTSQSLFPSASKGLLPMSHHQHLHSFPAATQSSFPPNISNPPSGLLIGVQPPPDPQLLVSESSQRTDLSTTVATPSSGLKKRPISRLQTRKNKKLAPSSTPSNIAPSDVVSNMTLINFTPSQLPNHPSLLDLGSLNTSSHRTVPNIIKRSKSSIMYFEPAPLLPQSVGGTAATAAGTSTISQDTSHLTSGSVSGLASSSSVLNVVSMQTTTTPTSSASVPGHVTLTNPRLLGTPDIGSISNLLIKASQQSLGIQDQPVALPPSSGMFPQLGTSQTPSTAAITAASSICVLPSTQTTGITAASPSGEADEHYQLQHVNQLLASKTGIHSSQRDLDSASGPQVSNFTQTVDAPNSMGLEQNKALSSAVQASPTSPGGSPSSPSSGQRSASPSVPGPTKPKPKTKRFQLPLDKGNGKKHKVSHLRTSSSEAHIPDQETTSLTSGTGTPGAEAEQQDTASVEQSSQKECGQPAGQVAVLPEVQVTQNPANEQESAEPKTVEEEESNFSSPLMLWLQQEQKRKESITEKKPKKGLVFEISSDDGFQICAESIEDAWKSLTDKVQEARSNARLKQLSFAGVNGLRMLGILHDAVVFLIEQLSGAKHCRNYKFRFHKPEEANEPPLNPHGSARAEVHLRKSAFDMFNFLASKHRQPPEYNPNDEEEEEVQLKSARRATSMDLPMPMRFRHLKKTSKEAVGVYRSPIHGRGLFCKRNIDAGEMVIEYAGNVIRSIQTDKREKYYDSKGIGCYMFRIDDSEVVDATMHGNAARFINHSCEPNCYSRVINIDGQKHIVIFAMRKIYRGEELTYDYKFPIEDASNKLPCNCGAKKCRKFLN
T1 sequence (Q63009 whole entry, the tested form may be a part): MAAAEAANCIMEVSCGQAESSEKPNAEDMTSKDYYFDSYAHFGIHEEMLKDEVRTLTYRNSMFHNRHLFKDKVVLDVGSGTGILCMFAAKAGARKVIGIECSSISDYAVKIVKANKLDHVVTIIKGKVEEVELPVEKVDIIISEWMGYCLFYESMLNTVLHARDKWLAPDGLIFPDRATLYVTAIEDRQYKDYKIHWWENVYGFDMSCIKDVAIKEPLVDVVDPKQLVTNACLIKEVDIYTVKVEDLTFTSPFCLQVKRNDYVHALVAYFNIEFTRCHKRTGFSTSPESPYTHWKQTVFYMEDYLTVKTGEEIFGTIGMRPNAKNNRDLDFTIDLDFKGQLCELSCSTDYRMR
Protein arginine N-methyltransferase 1 (Homo sapiens), sequence (Q99873 whole entry, looked up): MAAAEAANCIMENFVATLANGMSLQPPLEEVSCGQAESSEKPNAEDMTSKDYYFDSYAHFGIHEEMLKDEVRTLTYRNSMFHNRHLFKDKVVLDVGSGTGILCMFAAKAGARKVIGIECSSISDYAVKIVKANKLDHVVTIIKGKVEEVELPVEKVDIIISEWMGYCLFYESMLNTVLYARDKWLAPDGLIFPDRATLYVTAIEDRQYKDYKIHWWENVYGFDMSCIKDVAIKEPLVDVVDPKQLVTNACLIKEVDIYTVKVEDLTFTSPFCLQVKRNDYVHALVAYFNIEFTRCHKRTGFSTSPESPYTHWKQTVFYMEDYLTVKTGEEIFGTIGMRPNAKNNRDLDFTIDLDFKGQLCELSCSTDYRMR
Histone-lysine N-methyltransferase SUV39H1 (Homo sapiens), sequence (O43463 whole entry): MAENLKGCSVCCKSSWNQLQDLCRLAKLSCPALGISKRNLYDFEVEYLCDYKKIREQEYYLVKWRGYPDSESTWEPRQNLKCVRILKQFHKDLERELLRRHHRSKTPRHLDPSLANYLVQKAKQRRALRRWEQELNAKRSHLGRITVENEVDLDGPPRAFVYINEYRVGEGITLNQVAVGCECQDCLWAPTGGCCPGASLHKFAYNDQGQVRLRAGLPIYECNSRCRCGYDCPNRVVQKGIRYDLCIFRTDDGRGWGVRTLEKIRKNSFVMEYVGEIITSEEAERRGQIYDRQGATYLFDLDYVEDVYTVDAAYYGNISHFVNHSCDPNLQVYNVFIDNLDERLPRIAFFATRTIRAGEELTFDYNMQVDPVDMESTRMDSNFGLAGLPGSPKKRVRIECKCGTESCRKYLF

CN(CCN)Cc1ccccc1Sc1ccccc1Cl
IC50 [1]: 1.1 nM | inhibition [2]: Active | inhibition [3]: Active | inhibition [4]: Active | Activity (REH): Dose-dependent effect | inhibition [5]: Dose-dependent effect | IC50 [6]: 63 nM | inhibition [7]: Active | inhibition [8]: Dose-dependent effect | inhibition [9]: Active | inhibition [10]: Active | Activity (MV4-11 [11]): Tde | inhibition [12]: Active | Activity (THP-1): Dose-dependent effect | Activity [13]: Non-Toxic | IC50 [14]: 5.3 nM | inhibition [15]: Active | Activity (MV4-11 [16]): Dose-dependent effect | inhibition [17]: Active
